Screening results: PubChem BioAssay, Broad Institute
S100A4 inh HTS: S100A4-myosin IIA interaction inhibition | actives 0.14% (n = 360,000) | inhibition, % at 10.7 µM | S100A4/TAMRA-MyoIIA peptide fluorescence polarization | P26447 | AID 652163;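 active = mean inhibition of at least 70% across replicates, with every replicate also reaching that level; inconclusive = mean inhibition reaches 70% but some replicates fall short; inactive = mean inhibition below 70%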
Target sequence (P26447 whole entry, looked up): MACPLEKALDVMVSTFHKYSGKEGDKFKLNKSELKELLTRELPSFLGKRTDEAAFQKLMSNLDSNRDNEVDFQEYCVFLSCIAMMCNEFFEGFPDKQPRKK
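Test system – S100A4 monomer (human) · Compound – single-point compound testing · Schedule – 5 min incubation before reading · Probe or stimulus – TAMRA-labelled myosin IIA heavy-chain peptide probe, 5 nM · Benchmarks – neutral control DMSO, positive control TFP · Medium – Calcium-containing HEPES buffer, pH 7.2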
PGC1a acetyl inh: PGC1a acetylation modulation, inhibitor mode; U2OS PGC1a acetylation, AlphaScreen anti-acetyl-lysine; with virally co-expressed GCN5 acetyltransferase; inhibition, % at 15.6 µM; actives 0.17% (n = 350,000); AID 651687;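 active = every replicate shows inhibition of at least 40%; inconclusive = mean inhibition at least 40% but some replicate below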;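 also: 0% = neutral control wells and 100% = positive control wells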
DENV2 CPE: protects cells from dengue virus 2 cytopathic effect; DENV2-infected cells, cytopathic effect rescue, plate reader; CPE inhibition, % at 9.99 µM; actives 1.7% (n = 350,000); AID 651640; in the data active = CPE inhibition above about 20%, passing the limit was not always enough; inconclusive = no clear call, values can overlap the other calls; tested in BHK-21 cells;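 also: 0% = median of neutral control wells and 100% = median of positive control wells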
Statin myotox sup: suppression of simvastatin myotoxicity | rescue of ATP level, % at 7.49 µM | C2C12 myotubes + simvastatin, ATP luminescence, 48 h; scaled: DMSO 0, geranylgeraniol control 100 | AID 602340 | actives 0.78% (n = 330,000);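 active = mean ATP rescue above about 67%, or every replicate alone reaching that limit, limit read from the data, passing the limit was not always enough; inconclusive = no clear call, values can overlap the other calls; inactive = mean under the limit and some replicate under it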;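 also: myotubes were challenged with 10 µM simvastatin during compound exposure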
SIRT5 block: blocks human SIRT5 desuccinylation of peptide; Purified SirT5, succinyl-peptide AMC, trypsin-coupled fluorescence; inhibition, % at 15 µM; actives 1.1% (n = 330,000); AID 652115; in the data active = inhibition above about 15%; inconclusive = no clear call, values can overlap the other calls
Target sequence (Q9NXA8 whole entry, looked up): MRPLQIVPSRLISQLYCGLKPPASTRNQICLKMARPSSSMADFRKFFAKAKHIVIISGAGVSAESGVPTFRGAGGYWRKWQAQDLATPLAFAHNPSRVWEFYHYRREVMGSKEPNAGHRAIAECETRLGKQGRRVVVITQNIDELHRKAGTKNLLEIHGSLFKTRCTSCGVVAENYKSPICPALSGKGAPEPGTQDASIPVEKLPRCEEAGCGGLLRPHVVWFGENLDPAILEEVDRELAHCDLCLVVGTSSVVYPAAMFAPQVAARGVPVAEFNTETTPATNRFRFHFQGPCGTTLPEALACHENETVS
Active calls of the source: *; ? = inconclusive; nt = no result given. A selection: hits, their analogues and other compounds. The true share with any hit is near 2.9%.

SMILES	S100A4 inh HTS	PGC1a acetyl inh	DENV2 CPE	Statin myotox sup	SIRT5 block
C[C@@H]1CCCCO[C@H](CN(C)Cc2ccc(C(F)(F)F)cc2)[C@@H](C)CN([C@@H](C)CO)C(=O)c2cc(NS(=O)(=O)c3ccc(F)cc3)ccc2O1	-6	6	-4	nt	19*
O=C(NCc1ccccc1)C1=C[C@@H](C2CC2)C[C@@H](OCCCCO)O1	-1	14	-14	-8	4
C[C@H](CO)N1C[C@H](C)[C@H](CN(C)S(C)(=O)=O)Oc2ccc(NS(=O)(=O)c3ccc(F)cc3)cc2CC1=O	-30	7	-1	50	1
COc1ccc(CC(=O)OCC(=O)c2ccc(OC)c(OC)c2)cc1	-3	8	30*	-2	2
COc1ccc2c3c([nH]c2c1)[C@@H](CO)N(C(=O)C1CCC1)CC31CN(C(=O)NC(C)C)C1	9	-1	2	nt	0
CCCN1C[C@H](C)[C@H](OC)CN(C)C(=O)c2cc(NC(=O)C3CC3)ccc2OC[C@H]1C	4	-4	0	-1	-3
COc1cc(OC)cc(C(=O)NCc2cccnc2)c1	nt	5	nt	129*	nt
C[C@H](CO)N1C[C@H](C)[C@@H](CN(C)CC2CC2)Oc2c(NC(=O)Cc3ccccc3)cccc2C1=O	-1	nt	2	14	25*
COc1ccc(NC(=O)N(C)C[C@@H]2Oc3c(NS(=O)(=O)c4cccs4)cccc3C(=O)N([C@H](C)CO)C[C@@H]2C)cc1	-42	13	-10	-5	1
O=C(C[C@H]1CC[C@H](NS(=O)(=O)c2ccc(F)cc2)[C@@H](CO)O1)N1CCN(c2ccccc2)CC1	-6	5	-2	14	9
C[C@H]1CN([C@@H](C)CO)C(=O)c2cccc(NC(=O)c3nc4ccccc4s3)c2O[C@@H]1CN(C)Cc1ccc(C(F)(F)F)cc1	38	-13	-1	9	21*
C[C@@H]1CN([C@@H](C)CO)C(=O)c2cc(NC(=O)C3CCCCC3)ccc2O[C@@H]1CN(C)Cc1ccc(Oc2ccccc2)cc1	nt	-1	nt	nt	nt
COc1ccc(S(=O)(=O)Nc2ccc3c(c2)C(=O)N([C@H](C)CO)C[C@H](C)[C@H](CN(C)S(=O)(=O)c2ccccc2)OCCCC[C@@H](C)O3)cc1	1	5	-9	nt	nt
C[C@@H]1CN([C@@H](C)CO)C(=O)c2cccc(NS(C)(=O)=O)c2O[C@H]1CN(C)C(=O)Nc1ccc(C(F)(F)F)cc1	-5	-4	79*	-8	1
COc1cccc(OC)c1OCCN1CCC(C(=O)NC(c2ccc3c(c2)OCO3)c2ccccn2)CC1 (centres undefined)	-1	9	-4	13	nt
Cc1ccc(S(=O)(=O)Nc2ccc3c(c2)CC(=O)N([C@H](C)CO)C[C@H](C)[C@@H](CN(C)Cc2ccc(-c4ccccc4)cc2)O3)cc1	-7	4	-7	55	12
CCC(NS(=O)(=O)c1ccc(C)cc1)C(=O)Nc1ccc(NC(C)=O)cc1 (centres undefined)	nt	2	nt	138*	nt
C[C@@H]1CCCCO[C@@H](CN(C)Cc2ccncc2)[C@H](C)CN([C@H](C)CO)C(=O)c2cc(NC(=O)Nc3ccc(F)cc3)ccc2O1	nt	6	-12	-21	nt
COc1ccc(NC(=O)N[C@H]2CC[C@@H](CC(=O)NC3CCCCC3)O[C@@H]2CO)cc1	-1	7	-2	-1	-1
Cc1ccc(-n2ncc3c2CCCC3NC(=O)CCc2c(C)noc2C)cc1C (centres undefined)	4	-2	64*	6	0
CCCNC(=O)C[C@H]1C[C@@H]2c3cc(NS(=O)(=O)c4ccccc4)ccc3O[C@@H]2[C@@H](CO)O1	nt	-1	-1	-2	nt
Cc1noc(C)c1S(=O)(=O)Nc1ccc2c(c1)C(=O)N([C@@H](C)CO)C[C@@H](C)[C@@H](CN(C)Cc1ccc3c(c1)OCO3)O2	-1	-3	32*	51	2
O=C(/C=C/c1ccccc1Cl)N1CCOCC1	-3	-19	-1	-2	4
NNC(=O)c1ccc(-c2ccccc2F)cc1	2	nt	27*	nt	-3
COc1ccc(S(=O)(=O)Nc2ccc3c(c2)C(=O)N([C@@H](C)CO)C[C@@H](C)[C@@H](CN(C)S(=O)(=O)c2ccccc2)OCCCC[C@H](C)O3)cc1	6	2	21*	nt	11
SMILES	S100A4 inh HTS	PGC1a acetyl inh	DENV2 CPE	Statin myotox sup	SIRT5 block
CCOc1ccccc1C(=O)Nc1ccc2nc3n(c(=O)c2c1)CCCCC3	-1	4	-4	-47	23*
COc1ccc(CNC(=O)C[C@@H]2CC[C@@H]3[C@H](COc4ccc(NC(=O)C5CC5)cc4C(=O)N3C)O2)cc1	11	-7	12	4	-1
Cc1noc(C)c1NC(=O)Nc1ccc2c(c1)CC(=O)N([C@H](C)CO)C[C@H](C)[C@H](CN(C)C(=O)NC1CCCCC1)O2	3	4	-7	-16	-6
O=C1C=CCCN1C(=O)/C=C/c1cccc(C(F)(F)F)c1	8	78*	5	nt	0
COc1ccccc1S(=O)(=O)N(C)C[C@H]1Oc2cc(C#CCC(C)C)ccc2S(=O)(=O)N([C@H](C)CO)C[C@@H]1C	4	-8	3	-34	30*
COc1ccc(CCC(=O)Nc2cc(S(=O)(=O)N3CCOCC3)ccc2OC(C)C)cc1	1	12	70*	3	-2
O=C(Nc1ccc(Cl)c(Cl)c1)N[C@H]1CC[C@H](CCNC(=O)c2ccc(F)cc2)O[C@@H]1CO	-14	0	7	-7	1
Cc1ccc(-c2cccc(C3CC=CC4C3C(=O)N(Cc3ccccc3)C4c3ccc(C(F)(F)F)cc3)c2)cc1 (centres undefined)	-7	7	93*	-5	-4
Cc1ccc(S(=O)(=O)Nc2ccc3c(c2)CC(=O)N([C@@H](C)CO)C[C@@H](C)[C@H](CN(C)Cc2ccc(C(F)(F)F)cc2)O3)cc1	nt	-2	nt	69*	nt
C[C@H](CO)N1C[C@H](C)[C@@H](CN(C)C(=O)Nc2ccc(F)cc2)Oc2ccc(NC(=O)Cc3ccccc3)cc2CC1=O	9	-8	14	5	1
C[C@H]1CN([C@@H](C)CO)C(=O)Cc2cc(NC(=O)Nc3cccc4ccccc34)ccc2O[C@H]1CN(C)Cc1ccc(Cl)c(Cl)c1	2	-2	10	13	15*
CC(C)CC#Cc1cnc2c(c1)C(=O)N([C@H](C)CO)C[C@H](C)[C@@H](CN(C)C(=O)c1ccccc1F)O2	nt	-6	nt	-3	nt
CCn1c(CCCCc2n[nH]c(=S)n2CC)n[nH]c1=S	-3	10	-3	nt	-4
COc1ccc(-c2sc(Nc3ccccc3)n[n+]2-c2ccc(F)cc2)c(OC)c1OC	-3	-8	136*	-8	-7
COc1cc(/C=C(/C#N)C(=O)Nc2cc(C(F)(F)F)ccc2Cl)ccc1OCC(=O)Nc1cccc(C(F)(F)F)c1	-3	6	2	nt	16*
C[C@H](CO)N1C[C@H](C)[C@@H](CN(C)C(=O)CN(C)C)Oc2ncc(C#C[C@@H](C)O)cc2C1=O	8	3	19	nt	-3
